Experimental data taken from PMC6248884 (European journal of medicinal chemistry, 2018).
Like-named read-outs stand apart in the source and are kept apart here. Square brackets hold non-standard residues; d marks the D form. Peptide text beside a SMILES is read from it. * marks the point of attachment. Dolaproine = CO[C@@H]([C@@H]1CCCN1)[C@@H](C)C(=O)O; Dil = CC[C@H](C)[C@H](NC)[C@@H](CC(=O)O)OC; X1 = C[C@@H](N*)[C@@H](O)c1ccccc1; NMeV = CN[C@H](C(=O)O)C(C)C

What was measured:
HCT116 cells = assay: Cytotoxicity to HCT116 colon adenocarcinoma cell line; format: cell-based
NCI-H460 cells = assay: Cytotoxicity assay to NCI-H460 human lung carcinoma cells; format: cell-based
SKBR3 cells (Her2+) = assay: Cell proliferation assay; format: cell-based
MDA-MB-468 cells (Her2-) = assay: Cell proliferation assay; format: cell-based
MDA-MB-231 cells (Her2-) = assay: Cell proliferation assay; format: cell-based; conditions: read-out: MDA-MB-231 IC50, Table 5
[1] = biological target: human 20S proteasome ChT-L site (Homo sapiens, UniProt P20618+P28074); assay: Proteasome inhibition assay, chymotrypsin-like site, fluorogenic substrate; format: biochemical
Method in brief: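 Human recombinant 20S proteasome, 3 µg/mL in buffer (100 mM Tris pH 7.5, 0.5 mM EDTA, 0.03% SDS), preincubated 30 min at 37 °C with test compound or 25% DMSO vehicle. Reaction started with site-selective AMC substrate (Suc-LLVY-AMC for ChT-L) and run 30 min at 37 °C. Eleven-point 3-fold series, 1.0 µM–[…] final, in triplicate. Fluorescence read at ex 365/em 450 nm; data scaled to internal controls; IC50 from four-parameter logistic fit.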

[2] = biological target: ChT-L site of the proteasome; assay: Binding affinity to the ChT-L site of the proteasome; format: biochemical; conditions: read-out: IC50, ChT-L site of the proteasome; proteasome source not stated
[3] = biological target: human 20S proteasome T-L site (Homo sapiens, UniProt P49720+Q99436); assay: Proteasome inhibition assay, trypsin-like site, fluorogenic substrate; format: biochemical
[4] = biological target: human 20S proteasome C-L site (Homo sapiens, UniProt P28072+Q99436); assay: Proteasome inhibition assay, caspase-like site, fluorogenic substrate; format: biochemical
[5] = Homo sapiens, HCT-116, read-out: HCT116 IC50
[6] = Homo sapiens, NCI-H460, read-out: NCI-H460 IC50
[7] = read-out: NCI-H460 IC50, Table 1, NCI-H460 cell line
[8] = Homo sapiens, SK-BR-3, read-out: SKBR3 IC50
[9] = Homo sapiens, MDA-MB-468, read-out: MDA-MB-468 IC50

SMILES | IC50 (HCT116 cells; [5]) [nM] | IC50 (NCI-H460 cells; [6]) [nM] | IC50 [1] [nM] | further results
CCCCCC(=O)N[C@H](C(=O)N[C@@H](CCS(=O)(=O)c1ccc(NC(=O)OC(C)(C)C)cc1)C(=O)N[C@@H](CC(C)C)C(=O)[C@@]1(C)CO1)C(C)C [Analogue 13-Boc, tert-Butyl (4-(((S)-3-((S)-2-hexanamido-3-methylbutanamido)-4-(((S)-4-methyl-1-((R)-2methyloxiran-2-yl)-1-oxopentan-2-yl)amino)-4-oxobutyl)sulfonyl)phenyl)carbamate] | 4.9 ± 0.1 |  |  | 
CC(C)(C)OC(=O)NCCS(=O)(=O)CC[C@H](NC(=O)[C@H](Cc1ccccc1)NC(=O)Cc1ccccc1)C(=O)N[C@@H](Cc1ccccc1)C(=O)[C@@]1(C)CO1 [Analogue 10-Boc, tert-Butyl (2-(((S)-4-(((S)-1-((R)-2-methyloxiran-2-yl)-1-oxo-3-phenylpropan-2-yl)amino)-4oxo-3-((S)-3-phenyl-2-(2-phenylacetamido)propanamido)butyl)sulfonyl)ethyl)carbamate] | 10.9 ± 0.98 | 21 ± 1.3 |  | 
CC[C@H](C)[C@@H]([C@@H](CC(=O)N1CCC[C@H]1[C@H](OC)[C@@H](C)C(=O)N[C@H](C)[C@@H](O)c1ccccc1)OC)N(C)C(=O)[C@@H](NC(=O)[C@@H](NC)C(C)C)C(C)C [MMAE, monomethyl auristatin E, reference compound] (H-[NMeV]V[Dil][Dolaproine]-X1) |  |  |  | IC50 (SKBR3 cells (Her2+); read-out: SKBR3 IC50, Table 5, Her2+ cell): 0.072 nM; IC50 (MDA-MB-468 cells (Her2-); read-out: MDA-MB-468 IC50, Table 5, Her2- cell): 0.17 nM; IC50 (MDA-MB-231 cells (Her2-)): 0.005 nM
CC(C)C[C@H](NC(=O)[C@H](CCS(=O)(=O)CCN)NC(=O)[C@H](Cc1ccccc1)NC(=O)Cc1ccccc1)C(=O)[C@@]1(C)CO1 [Analogue 8, (S)-4-((2-Aminoethyl)sulfonyl)-N-((S)-4-methyl-1-((R)-2-methyloxiran-2-yl)-1-oxopentan-2yl)-2-((S)-3-phenyl-2-(2-phenylacetamido)propanamido)butanamide] | 165 | 34.2 |  | 
CCCCCC(=O)N[C@H](C(=O)N[C@@H](CCS(=O)(=O)CCNC(=O)OC(C)(C)C)C(=O)N[C@@H](CC(C)C)C(=O)[C@@]1(C)CO1)C(C)C [Analogue 7-Boc, tert-Butyl (2-(((S)-3-((S)-2-hexanamido-3-methylbutanamido)-4-(((S)-4-methyl-1-((R)-2methyloxiran-2-yl)-1-oxopentan-2-yl)amino)-4-oxobutyl)sulfonyl)ethyl)carbamate] | 4.8 ± 0.27 | 2.1 ± 0.16 | 14.2 ± 2.4 | 
CC(C)CC(NC(=O)C(CCS(C)(=O)=O)NC(=O)C(NC(=O)CCCCCN)C(C)C)C(=O)C1(C)CO1 (centres unmarked) [Analogue 6] |  |  |  | IC50 (NCI-H460 cells; [7]): 860 nM; IC50 [2]: 539 nM
CCCCCC(=O)N[C@H](C(=O)N[C@@H](CCC(=O)N[C@@H](CC(C)C)C(=O)[C@@]1(C)CO1)C(=O)NC(CCS(=O)(=O)c1ccc(N)cc1)C(=O)OC)C(C)C (stereo partly drawn) [Analogue 17, Methyl 4-((4-aminophenyl)sulfonyl)-2-((S)-2-((S)-2-hexanamido-3-methylbutanamido)-5(((S)-4-methyl-1-((R)-2-methyloxiran-2-yl)-1-oxopentan-2-yl)amino)-5oxopentanamido)butanoate] | 5540 | > 10000 | > 1000 | IC50 (SKBR3 cells (Her2+); [8]): 2430 nM; IC50 (MDA-MB-468 cells (Her2-); [9]): 1740 nM; IC50 [3]: > 1000 nM; IC50 [4]: > 1000 nM
C[C@]1(C(=O)[C@H](Cc2ccccc2)NC(=O)[C@H](CCS(=O)(=O)CCN)NC(=O)[C@H](Cc2ccccc2)NC(=O)Cc2ccccc2)CO1 [Analogue 10, (S)-4-((2-Aminoethyl)sulfonyl)-N-((S)-1-((R)-2-methyloxiran-2-yl)-1-oxo-3-phenylpropan-2yl)-2-((S)-3-phenyl-2-(2-phenylacetamido)propanamido)butanamide] | 698 | 304 |  | 
CC(C)C[C@H](NC(=O)CC[C@H](NC(=O)[C@@H](NC(=O)Cc1ccc(N)cc1)C(C)C)C(=O)N[C@@H](CC(C)C)C(=O)[C@@]1(C)CO1)C(=O)[C@@]1(C)CO1 [Analogue 16, (S)-2-((S)-2-(2-(4-Aminophenyl)acetamido)-3-methylbutanamido)-N1,N5-bis((S)-4-methyl1-((R)-2-methyloxiran-2-yl)-1-oxopentan-2-yl)pentanediamide] | 45 | 25.3 | 90 ± 13 | IC50 (SKBR3 cells (Her2+); [8]): 25 nM; IC50 (MDA-MB-468 cells (Her2-); [9]): 33 nM; IC50 [3]: 71.5 nM; IC50 [4]: > 1000 nM
CCCCCC(=O)N[C@H](C(=O)N[C@@H](CCS(=O)(=O)CCN)C(=O)N[C@@H](CC(C)C)C(=O)[C@@]1(C)CO1)C(C)C [Analogue 7, N-((S)-1-(((S)-4-((2-aminoethyl)sulfonyl)-1-(((S)-4-methyl-1-((R)-2-methyloxiran-2-yl)-1oxopentan-2-yl)amino)-1-oxobutan-2-yl)amino)-3-methyl-1-oxobutan-2-yl)hexanamide] | 624 | 34 | 42.2 ± 5.4 | 
CCCCCC(=O)N[C@H](C(=O)N[C@@H](CCS(=O)(=O)CCNC(=O)OC(C)(C)C)C(=O)N[C@@H](Cc1ccccc1)C(=O)[C@@]1(C)CO1)C(C)C [Analogue 9-Boc, tert-Butyl (2-(((S)-3-((S)-2-hexanamido-3-methylbutanamido)-4-(((S)-1-((R)-2methyloxiran-2-yl)-1-oxo-3-phenylpropan-2-yl)amino)-4oxobutyl)sulfonyl)ethyl)carbamate] | 1.3 ± 0.2 | 2.6 ± 0.12 |  | 
CC(C)C[C@H](NC(=O)[C@H](CCS(=O)(=O)CCNC(=O)OC(C)(C)C)NC(=O)[C@H](Cc1ccccc1)NC(=O)Cc1ccccc1)C(=O)[C@@]1(C)CO1 [Analogue 8-Boc, tert-Butyl (2-(((S)-4-(((S)-4-methyl-1-((R)-2-methyloxiran-2-yl)-1-oxopentan-2-yl)amino)-4oxo-3-((S)-3-phenyl-2-(2-phenylacetamido)propanamido)butyl)sulfonyl)ethyl)carbamate] | 4.8 ± 0.35 | 8.5 ± 1.2 |  | 
CCCCCC(=O)N[C@@H](Cc1ccc(N)cc1)C(=O)N[C@@H](CCC(=O)N[C@@H](CC(C)C)C(=O)[C@@]1(C)CO1)C(=O)N[C@@H](CC(C)C)C(=O)[C@@]1(C)CO1 [Analogue 15, (S)-2-((S)-3-(4-Aminophenyl)-2-hexanamidopropanamido)-N1,N5-bis((S)-4-methyl-1-((R)2-methyloxiran-2-yl)-1-oxopentan-2-yl)pentanediamide] | 53 | 29.8 | 5.6 | IC50 (SKBR3 cells (Her2+); [8]): 21 nM; IC50 (MDA-MB-468 cells (Her2-); [9]): 30 nM; IC50 [3]: 315 nM; IC50 [4]: > 1000 nM
CCCCCC(=O)N[C@H](C(=O)N[C@@H](CCC(=O)N[C@@H](CC(C)C)C(=O)[C@@]1(C)CO1)C(=O)N[C@@H](CC(C)C)C(=O)[C@@]1(C)CO1)C(C)C [Analogue 14, (S)-2-((S)-2-Hexanamido-3-methylbutanamido)-N1,N5-bis((S)-4-methyl-1-((R)-2methyloxiran-2-yl)-1-oxopentan-2-yl)pentanediamide] | 0.2 ± 0.1 | 5.4 ± 1 | 1.9 ± 0.1 | IC50 [3]: 98 nM; IC50 [4]: 150 nM
CCCCCC(=O)NC(C(=O)NC(CCSC)C(=O)NC(CC(C)C)C(=O)C1(C)CO1)C(C)C (centres unmarked) [Analogue 21] |  |  |  | IC50 (HCT116 cells; read-out: HCT116 IC50, Table 2, HCT116 cell line): 22 nM; IC50 (NCI-H460 cells; read-out: NCI-H460 IC50, Table 2, NCI-H460 cell line): 27 ± 2.6 nM
CCCCCC(=O)N[C@H](C(=O)N[C@@H](CCS(C)(=O)=O)C(=O)N[C@@H](CC(C)C)C(=O)[C@@]1(C)CO1)C(C)C [carmaphycin B, reference compound] |  |  |  | IC50 (NCI-H460 cells; [7]): 6 nM
CCCCCC(=O)N[C@H](C(=O)N[C@@H](CCS(=O)(=O)c1ccc(N)cc1)C(=O)N[C@@H](CC(C)C)C(=O)[C@@]1(C)CO1)C(C)C [Analogue 13, N-((S)-1-(((S)-4-((4-Aminophenyl)sulfonyl)-1-(((S)-4-methyl-1-((R)-2-methyloxiran-2-yl)-1oxopentan-2-yl)amino)-1-oxobutan-2-yl)amino)-3-methyl-1-oxobutan-2-yl)hexanamide] | 2.6 ± 0.2 | 1.8 ± 0.1 | 1.5 ± 0.2 | IC50 (SKBR3 cells (Her2+); [8]): 0.43 nM; IC50 [3]: 14 nM; IC50 [4]: 540 nM
CCCCCC(=O)N[C@H](C(=O)N[C@@H](CCS(=O)(=O)CCN)C(=O)N[C@@H](Cc1ccccc1)C(=O)[C@@]1(C)CO1)C(C)C [Analogue 9, N-((S)-1-(((S)-4-((2-Aminoethyl)sulfonyl)-1-(((S)-1-((R)-2-methyloxiran-2-yl)-1-oxo-3phenylpropan-2-yl)amino)-1-oxobutan-2-yl)amino)-3-methyl-1-oxobutan-2-yl)hexanamide] | 882 | 33.4 |  | 
